Test results from ChEMBL document CHEMBL1143387, “Synthesis of 18F-labelled 2-(4'-fluorophenyl)-1,3-benzothiazole and evaluation as amyloid imaging agent in comparison with [11C]PIB” (Bioorg Med Chem Lett, 2009).

Columns and labels:
[1] = test system: Kidney; assay: Biodistribution in NMRI mouse kidneys assessed per gram of tissue at 3.7 MBq/mL after 60 mins by gamma counter; format: ADME, organism-based; conditions: in vivo, 1 h
Procedure, shortened: (§1)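 Male NMRI mice (30–40 g), anaesthetised by ip Hypnorm (0.1 ml), given 0.1 ml diluted tracer via tail vein (ethanol ≤10%, THF ≤0.02%). Killed by decapitation at 2 or 60 min pi, n = 4 per time point. Blood and organs dissected and weighed, radioactivity gamma-counted with background correction. Reported as % ID or % ID/g; total blood activity assumes blood mass 7% of body mass.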

[2] = test system: Liver; assay: Biodistribution in NMRI mouse liver at 3.7 MBq/mL after 2 mins by gamma counter; format: ADME, organism-based; conditions: in vivo; procedure, shortened: as §1
[3] = test system: Liver; assay: Biodistribution in NMRI mouse liver assessed per gram of tissue at 3.7 MBq/mL after 2 mins by gamma counter; format: ADME, organism-based; conditions: in vivo; procedure, shortened: as §1
[4] = test system: Liver; assay: Biodistribution in NMRI mouse liver at 3.7 MBq/mL after 60 mins by gamma counter; format: ADME, organism-based; conditions: in vivo, 1 h; procedure, shortened: as §1
[5] = test system: Liver; assay: Biodistribution in NMRI mouse liver assessed per gram of tissue at 3.7 MBq/mL after 60 mins by gamma counter; format: ADME, organism-based; conditions: in vivo, 1 h; procedure, shortened: as §1
[6] = test system: Lung; assay: Biodistribution in NMRI mouse lungs at 3.7 MBq/mL after 2 mins by gamma counter; format: ADME, organism-based; conditions: in vivo; procedure, shortened: as §1
[7] = test system: Lung; assay: Biodistribution in NMRI mouse lungs assessed per gram of tissue at 3.7 MBq/mL after 2 mins by gamma counter; format: ADME, organism-based; conditions: in vivo; procedure, shortened: as §1
[8] = test system: Lung; assay: Biodistribution in NMRI mouse lungs at 3.7 MBq/mL after 60 mins by gamma counter; format: ADME, organism-based; conditions: in vivo, 1 h; procedure, shortened: as §1
[9] = test system: Lung; assay: Biodistribution in NMRI mouse lungs assessed per gram of tissue at 3.7 MBq/mL after 60 mins by gamma counter; format: ADME, organism-based; conditions: in vivo, 1 h; procedure, shortened: as §1
[10] = test system: Intestine; assay: Biodistribution in NMRI mouse intestine at 3.7 MBq/mL after 2 mins by gamma counter; format: ADME, organism-based; conditions: in vivo; procedure, shortened: as §1
[11] = test system: Blood; assay: Biodistribution in NMRI mouse blood at 3.7 MBq/mL after 2 mins by gamma counter; format: ADME, organism-based; conditions: in vivo; procedure, shortened: as §1
[12] = test system: Blood; assay: Biodistribution in NMRI mouse blood assessed per gram of tissue at 3.7 MBq/mL after 2 mins by gamma counter; format: ADME, organism-based; conditions: in vivo; procedure, shortened: as §1
[13] = test system: Blood; assay: Biodistribution in NMRI mouse blood at 3.7 MBq/mL after 60 mins by gamma counter; format: ADME, organism-based; conditions: in vivo, 1 h; procedure, shortened: as §1
[14] = test system: Blood; assay: Biodistribution in NMRI mouse blood assessed per gram of tissue at 3.7 MBq/mL after 60 mins by gamma counter; format: ADME, organism-based; conditions: in vivo, 1 h; procedure, shortened: as §1
[15] = Biodistribution in NMRI mouse cerebrum at 3.7 MBq/mL after 2 mins by gamma counter; format: ADME, organism-based; conditions: in vivo; procedure, shortened: as §1
[16] = Biodistribution in NMRI mouse cerebrum assessed per gram of tissue at 3.7 MBq/mL after 2 mins by gamma counter; format: ADME, organism-based; conditions: in vivo; procedure, shortened: as §1
[17] = Biodistribution in NMRI mouse cerebrum at 3.7 MBq/mL after 60 mins by gamma counter; format: ADME, organism-based; conditions: in vivo, 1 h; procedure, shortened: as §1
[18] = Biodistribution in NMRI mouse cerebrum assessed per gram of tissue at 3.7 MBq/mL after 60 mins by gamma counter; format: ADME, organism-based; conditions: in vivo, 1 h; procedure, shortened: as §1
[19] = test system: Cerebellum; assay: Biodistribution in NMRI mouse cerebellum at 3.7 MBq/mL after 2 mins by gamma counter; format: ADME, organism-based; conditions: in vivo; procedure, shortened: as §1
[20] = test system: Cerebellum; assay: Biodistribution in NMRI mouse cerebellum assessed per gram of tissue at 3.7 MBq/mL after 2 mins by gamma counter; format: ADME, organism-based; conditions: in vivo; procedure, shortened: as §1
[21] = test system: Cerebellum; assay: Biodistribution in NMRI mouse cerebellum at 3.7 MBq/mL after 60 mins by gamma counter; format: ADME, organism-based; conditions: in vivo, 1 h; procedure, shortened: as §1
[22] = test system: Cerebellum; assay: Biodistribution in NMRI mouse cerebellum assessed per gram of tissue at 3.7 MBq/mL after 60 mins by gamma counter; format: ADME, organism-based; conditions: in vivo, 1 h; procedure, shortened: as §1
[23] = Biodistribution in NMRI mouse liver/gallbladder at 3.7 MBq/mL after 2 mins by gamma counter; format: ADME, organism-based; conditions: in vivo; procedure, shortened: as §1
[24] = Biodistribution in NMRI mouse liver/gallbladder at 3.7 MBq/mL after 60 mins by gamma counter; format: ADME, organism-based; conditions: in vivo, 1 h; procedure, shortened: as §1
[25] = test system: Kidney; assay: Biodistribution in NMRI mouse kidneys at 3.7 MBq/mL after 60 mins by gamma counter; format: ADME, organism-based; conditions: in vivo, 1 h; procedure, shortened: as §1
[26] = test system: Kidney; assay: Biodistribution in NMRI mouse kidneys assessed per gram of tissue at 3.7 MBq/mL after 2 mins by gamma counter; format: ADME, organism-based; conditions: in vivo; procedure, shortened: as §1
[27] = test system: Kidney; assay: Biodistribution in NMRI mouse kidneys at 3.7 MBq/mL after 2 mins by gamma counter; format: ADME, organism-based; conditions: in vivo; procedure, shortened: as §1
[28] = Biodistribution in NMRI mouse urine at 3.7 MBq/mL after 60 mins by gamma counter; format: ADME, organism-based; conditions: in vivo, 1 h; procedure, shortened: as §1
[29] = Biodistribution in NMRI mouse urine at 3.7 MBq/mL after 2 mins by gamma counter; format: ADME, organism-based; conditions: in vivo; procedure, shortened: as §1
[30] = Partition coefficient, log P at pH 7.4; format: physicochemical; conditions: octanol/water

[18F]c1ccc(-c2nc3ccccc3s2)cc1
Activity [1]: 8.2 % ID/g | Activity [2]: 21.8 %ID | Activity [3]: 10.2 % ID/g | Activity [4]: 11.7 %ID | Activity [5]: 5.3 % ID/g | Activity [6]: 3.9 %ID | Activity [7]: 13.8 % ID/g | Activity [8]: 0.4 %ID | Activity [9]: 1.5 % ID/g | Activity [10]: 8.5 %ID | Activity [11]: 7.8 %ID | Activity [12]: 2.9 % ID/g | Activity [13]: 1.8 %ID | Activity [14]: 0.6 % ID/g | Activity [15]: 1.03 %ID | Activity [16]: 3.2 % ID/g | Activity [17]: 0.07 %ID | Activity [18]: 0.21 % ID/g | Activity [19]: 0.33 %ID | Activity [20]: 3.35 % ID/g | Activity [21]: 0.02 %ID | Activity [22]: 0.21 % ID/g | Activity [23]: 30.3 %ID | Activity [24]: 49.4 %ID | Activity [25]: 5.9 %ID | Activity [26]: 17.9 % ID/g | Activity [27]: 11.4 %ID | Activity [28]: 15.5 %ID | Activity [29]: 0.6 %ID | logD [30]: 2.86
